Molecular target: T1, Adenosine receptor A1 (Homo sapiens, UniProt P30542)
T1 sequence (P30542 whole entry): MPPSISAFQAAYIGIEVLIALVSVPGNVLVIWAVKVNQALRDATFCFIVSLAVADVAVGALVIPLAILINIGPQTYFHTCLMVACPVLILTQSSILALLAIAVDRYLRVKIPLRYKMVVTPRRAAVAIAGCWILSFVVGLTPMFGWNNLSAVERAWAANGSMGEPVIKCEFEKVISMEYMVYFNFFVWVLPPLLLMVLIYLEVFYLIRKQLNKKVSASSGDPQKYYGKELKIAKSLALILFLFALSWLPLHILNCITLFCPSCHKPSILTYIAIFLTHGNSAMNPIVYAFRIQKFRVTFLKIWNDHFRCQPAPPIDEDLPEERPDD
Experiment: Displacement of [3H]DPCPX from human adenosine A1 receptor expressed in CHO cells after 60 mins by beta scintillation counting
Format: cell-based
How it was run: (§1)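 Membranes of CHO-A1 cells (15 lg protein) in 20 mM Hepes, 100 mM NaCl, 10 mM MgCl2, 2 units/ml adenosine deaminase, pH 7.4, with 2 nM [3H]DPCPX; 60 min at 25 °C, duplicates. Non-specific binding with 10 µM (R)-PIA. Filtration, scintillation counting. Single point at 10 µM or six concentrations 10 nM–100 µM; Ki by Cheng–Prusoff.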

Ki [nM] | Structure (SMILES)
15.8 | C=CCOc1cccc(-c2nc(O)c3c4ccccc4c(=O)n(CC)n23)c1

Molecular target: T2, Adenosine receptor A3 (Homo sapiens) (UniProt P0DMS8)
T2 sequence (whole entry): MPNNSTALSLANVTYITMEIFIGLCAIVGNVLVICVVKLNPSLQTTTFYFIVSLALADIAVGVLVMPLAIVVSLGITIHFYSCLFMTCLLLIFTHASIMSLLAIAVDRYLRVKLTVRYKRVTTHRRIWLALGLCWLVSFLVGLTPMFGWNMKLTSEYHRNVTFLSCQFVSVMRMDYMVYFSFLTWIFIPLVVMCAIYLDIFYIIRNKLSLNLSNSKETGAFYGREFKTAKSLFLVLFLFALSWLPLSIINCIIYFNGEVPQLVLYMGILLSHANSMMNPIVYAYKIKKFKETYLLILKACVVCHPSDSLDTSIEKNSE
Experiment: Displacement of [3H]NECA from human adenosine A3 receptor expressed in human HeLa cells at 10 uM after 180 mins by beta scintillation counting
Format: cell-based
How it was run: (§2)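 HeLa-A3 membranes (90 lg protein) in 50 mM Tris–HCl, 1 mM EDTA, 5 mM MgCl2, 2 UI/mL adenosine deaminase, pH 7.4; 30 nM [3H]NECA, 180 min at 25 °C, triplicates, GF/B filtration. Non-specific with 100 µM (R)-PIA. Tested at 10 µM or six concentrations 10 nM–100 µM; Ki by Cheng–Prusoff.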

inhibition [%] | Structure (SMILES)
3 | Cc1ccc(-n2cnc3c(N4CCOCC4)nc(-c4ccc(C#N)cc4)nc32)cc1
1.9 | CCO/C=N/c1c(C#N)ncn1Cc1ccccc1
23.1 | NC(=O)c1nc(-c2cccc(O)c2)nc2c1ncn2-c1ccccc1
10.9 | NC(=O)c1nc(-c2ccccc2O)nc2c1ncn2Cc1ccccc1
31.8 | COc1ccc(-c2nc(N3CCOCC3)c3ncn(-c4ccc(F)cc4)c3n2)cc1
15.1 | N#Cc1ccc(-c2nc(N3CCCCC3)c3ncn(-c4ccc(F)cc4)c3n2)cc1
71.1 | Cc1ccc(-c2ncc3[nH]c(=O)n(Cc4ccccc4)c3n2)cc1
39 | C=CCOc1cccc(-c2nc(O)c3c4ccccc4c(=O)n(CC)n23)c1
1.9 | Cc1ccc(-n2cnc3c(N4CCSCC4)nc(-c4ccc(C#N)cc4)nc32)cc1

Molecular target: T3, Adenosine receptor A3 (Homo sapiens, UniProt P0DMS8)
T3 sequence (P0DMS8 whole entry): T2 sequence (whole entry)
Experiment: Antagonist activity at human adenosine A3 receptor expressed in forskolin-stimulated CHO cells assessed as inhibition of […]-induced decrease in cAMP level pre-incubated for 15 mins by enzyme immunoassay
Format: functional, cell-based
How it was run: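 Using CHO-A3 cells (20,000/well, DMEM F-12, 10% FCS), test compound plus 30 µM rolipram pre-incubated 15 min at 37 °C; 1 µM NECA added 15 min, then 10 µM forskolin 3 min. cAMP by enzyme immunoassay at 450 nm; pKB by Leff–Dougall equation.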

pKb | Structure (SMILES)
6.3 | Cc1ccc(-c2ncc3[nH]c(=O)n(Cc4ccccc4)c3n2)cc1

Molecular target: T3, Adenosine receptor A3
Experiment: Displacement of [3H]NECA from human adenosine A3 receptor expressed in human HeLa cells after 180 mins by beta scintillation counting
Format: cell-based
How it was run: as §2

Ki [nM] | Structure (SMILES)
316 | Cc1ccc(-c2ncc3[nH]c(=O)n(Cc4ccccc4)c3n2)cc1

Molecular target: T4, Adenosine receptor A2b (Homo sapiens) (UniProt P29275)
T4 sequence (whole entry): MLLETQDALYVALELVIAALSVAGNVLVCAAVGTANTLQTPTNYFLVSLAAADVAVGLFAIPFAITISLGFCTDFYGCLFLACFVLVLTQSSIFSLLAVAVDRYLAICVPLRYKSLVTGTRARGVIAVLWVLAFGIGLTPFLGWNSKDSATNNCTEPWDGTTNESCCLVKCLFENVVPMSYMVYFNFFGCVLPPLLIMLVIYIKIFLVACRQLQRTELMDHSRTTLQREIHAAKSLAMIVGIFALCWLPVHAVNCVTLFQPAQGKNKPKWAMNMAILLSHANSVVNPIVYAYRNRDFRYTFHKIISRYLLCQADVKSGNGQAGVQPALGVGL
Experiment: Displacement of [3H]DPCPX from human adenosine A2B receptor expressed in HEK293 cells at 10 uM after 30 mins by beta scintillation counting
Format: cell-based

inhibition [%] | Structure (SMILES)
6.8 | Cc1ccc(-n2cnc3c(N4CCOCC4)nc(-c4ccc(C#N)cc4)nc32)cc1
2 | CCO/C=N/c1c(C#N)ncn1Cc1ccccc1
0.5 | NC(=O)c1nc(-c2cccc(O)c2)nc2c1ncn2-c1ccccc1
9.5 | NC(=O)c1nc(-c2ccccc2O)nc2c1ncn2Cc1ccccc1
3 | COc1ccc(-c2nc(N3CCOCC3)c3ncn(-c4ccc(F)cc4)c3n2)cc1
6.9 | N#Cc1ccc(-c2nc(N3CCCCC3)c3ncn(-c4ccc(F)cc4)c3n2)cc1
2.6 | Cc1ccc(-c2ncc3[nH]c(=O)n(Cc4ccccc4)c3n2)cc1
5 | C=CCOc1cccc(-c2nc(O)c3c4ccccc4c(=O)n(CC)n23)c1
4.3 | Cc1ccc(-n2cnc3c(N4CCSCC4)nc(-c4ccc(C#N)cc4)nc32)cc1

Molecular target: T5, Adenosine receptor A1 (Homo sapiens) (UniProt P30542)
T5 sequence (whole entry): T1 sequence (P30542 whole entry)
Experiment: Displacement of [3H]DPCPX from human adenosine A1 receptor expressed in CHO cells at 10 uM after 60 mins by beta scintillation counting
Format: cell-based
How it was run: as §1

inhibition [%] | Structure (SMILES)
7.6 | Cc1ccc(-n2cnc3c(N4CCOCC4)nc(-c4ccc(C#N)cc4)nc32)cc1
9.8 | CCO/C=N/c1c(C#N)ncn1Cc1ccccc1
25.5 | NC(=O)c1nc(-c2cccc(O)c2)nc2c1ncn2-c1ccccc1
11.1 | NC(=O)c1nc(-c2ccccc2O)nc2c1ncn2Cc1ccccc1
18.8 | COc1ccc(-c2nc(N3CCOCC3)c3ncn(-c4ccc(F)cc4)c3n2)cc1
0.8 | N#Cc1ccc(-c2nc(N3CCCCC3)c3ncn(-c4ccc(F)cc4)c3n2)cc1
37.5 | Cc1ccc(-c2ncc3[nH]c(=O)n(Cc4ccccc4)c3n2)cc1
87.3 | C=CCOc1cccc(-c2nc(O)c3c4ccccc4c(=O)n(CC)n23)c1
6.8 | Cc1ccc(-n2cnc3c(N4CCSCC4)nc(-c4ccc(C#N)cc4)nc32)cc1

Molecular target: Adenosine receptor A2a (Homo sapiens, UniProt P29274)
Sequence (P29274 whole entry): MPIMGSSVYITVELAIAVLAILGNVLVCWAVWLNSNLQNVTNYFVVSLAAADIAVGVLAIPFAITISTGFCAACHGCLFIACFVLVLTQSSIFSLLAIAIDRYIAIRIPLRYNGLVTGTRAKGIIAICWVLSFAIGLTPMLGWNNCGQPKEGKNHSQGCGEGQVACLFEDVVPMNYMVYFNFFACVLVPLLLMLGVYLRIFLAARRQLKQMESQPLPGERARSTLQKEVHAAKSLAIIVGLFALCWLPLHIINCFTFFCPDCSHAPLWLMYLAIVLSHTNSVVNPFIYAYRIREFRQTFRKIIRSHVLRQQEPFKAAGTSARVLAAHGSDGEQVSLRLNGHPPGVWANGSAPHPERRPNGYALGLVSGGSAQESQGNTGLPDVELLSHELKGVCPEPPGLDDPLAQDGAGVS
Experiment: Displacement of [3H]ZM241385 from human adenosine A2A receptor expressed in human HeLa cells at 10 uM after 30 mins by beta scintillation counting
Format: cell-based
How it was run: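 Membranes from HeLa-A2A cells, 10 lg protein, in 50 mM Tris–HCl, 1 mM EDTA, 10 mM MgCl2, 2 UI/mL adenosine deaminase, pH 7.4; 3 nM [3H]ZM241385, 30 min at 25 °C, duplicates. 50 µM NECA defined non-specific binding. Single 10 µM point or six concentrations 10 nM–100 µM; Ki by Cheng–Prusoff.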

inhibition [%] | Structure (SMILES)
6.1 | Cc1ccc(-n2cnc3c(N4CCOCC4)nc(-c4ccc(C#N)cc4)nc32)cc1
15.2 | CCO/C=N/c1c(C#N)ncn1Cc1ccccc1
4.5 | NC(=O)c1nc(-c2cccc(O)c2)nc2c1ncn2-c1ccccc1
22.9 | NC(=O)c1nc(-c2ccccc2O)nc2c1ncn2Cc1ccccc1
5 | COc1ccc(-c2nc(N3CCOCC3)c3ncn(-c4ccc(F)cc4)c3n2)cc1
0.4 | N#Cc1ccc(-c2nc(N3CCCCC3)c3ncn(-c4ccc(F)cc4)c3n2)cc1
20 | Cc1ccc(-c2ncc3[nH]c(=O)n(Cc4ccccc4)c3n2)cc1
10.9 | C=CCOc1cccc(-c2nc(O)c3c4ccccc4c(=O)n(CC)n23)c1
14.3 | Cc1ccc(-n2cnc3c(N4CCSCC4)nc(-c4ccc(C#N)cc4)nc32)cc1

Molecular target: 5-hydroxytryptamine receptor 7 (Homo sapiens) (UniProt P34969)
Sequence (P34969 whole entry): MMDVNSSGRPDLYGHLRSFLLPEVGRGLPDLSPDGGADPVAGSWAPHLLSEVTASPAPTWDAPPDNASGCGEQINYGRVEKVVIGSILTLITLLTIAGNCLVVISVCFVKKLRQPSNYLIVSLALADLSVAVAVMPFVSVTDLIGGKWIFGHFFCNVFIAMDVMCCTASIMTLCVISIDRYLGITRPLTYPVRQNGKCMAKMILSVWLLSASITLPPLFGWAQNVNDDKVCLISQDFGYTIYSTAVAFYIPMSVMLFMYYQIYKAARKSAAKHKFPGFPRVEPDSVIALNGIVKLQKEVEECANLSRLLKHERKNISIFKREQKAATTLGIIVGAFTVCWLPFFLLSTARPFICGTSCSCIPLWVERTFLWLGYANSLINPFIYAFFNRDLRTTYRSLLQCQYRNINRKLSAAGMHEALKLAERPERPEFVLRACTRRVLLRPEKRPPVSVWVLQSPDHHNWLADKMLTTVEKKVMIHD
Experiment: Displacement of [3H]SB269970 from human 5HT7 receptor expressed in HEK293 cells at 10 uM after 60 mins by beta scintillation counting
Format: cell-based
How it was run: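 HEK-293-5-HT7 membranes (5 lg protein) in 50 mM Tris–HCl, 4 mM CaCl2, 1 mM ascorbic acid, 0.1 mM pargyline, pH 7.4; 2 nM [3H]SB269970, compound at 10 µM, 60 min at 37 °C, duplicates. Non-specific defined with 25 µM clozapine.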

Activity [%] | Structure (SMILES)
1 | Cc1ccc(-c2ncc3[nH]c(=O)n(Cc4ccccc4)c3n2)cc1
20 | C=CCOc1cccc(-c2nc(O)c3c4ccccc4c(=O)n(CC)n23)c1

Molecular target: Histamine H1 receptor (Homo sapiens) (UniProt P35367)
Sequence (P35367 whole entry): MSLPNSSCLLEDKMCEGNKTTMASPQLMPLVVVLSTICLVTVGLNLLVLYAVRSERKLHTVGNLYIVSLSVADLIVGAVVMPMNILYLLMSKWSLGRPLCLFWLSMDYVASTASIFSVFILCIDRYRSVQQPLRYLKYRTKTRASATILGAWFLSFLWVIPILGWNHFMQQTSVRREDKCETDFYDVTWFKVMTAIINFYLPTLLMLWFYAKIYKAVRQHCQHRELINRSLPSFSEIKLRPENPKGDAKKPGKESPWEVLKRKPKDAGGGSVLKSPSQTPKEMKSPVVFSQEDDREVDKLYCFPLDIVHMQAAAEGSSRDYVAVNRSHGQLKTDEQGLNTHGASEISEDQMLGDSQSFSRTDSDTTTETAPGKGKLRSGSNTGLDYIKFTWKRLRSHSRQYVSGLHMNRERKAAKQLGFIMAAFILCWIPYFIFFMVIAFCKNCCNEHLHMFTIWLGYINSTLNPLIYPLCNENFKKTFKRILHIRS
Experiment: Displacement of [3H]pyrilamine from human histamine H1 receptor expressed in CHO cells at 10 uM after 60 mins by beta scintillation counting
Format: cell-based
How it was run: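 CHO-H1 membranes (1 lg protein) in 50 mM Tris–HCl pH 7.4 with 2 nM [3H]pyrilamine and compound at 10 µM; 60 min at 27 °C, duplicates. 10 µM triprolidine for non-specific binding; GF/C filtration, scintillation counting.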

Activity [%] | Structure (SMILES)
17 | Cc1ccc(-c2ncc3[nH]c(=O)n(Cc4ccccc4)c3n2)cc1
42 | C=CCOc1cccc(-c2nc(O)c3c4ccccc4c(=O)n(CC)n23)c1

Molecular target: T6, Alpha-2A adrenergic receptor (Homo sapiens) (UniProt P08913)
T6 sequence (whole entry): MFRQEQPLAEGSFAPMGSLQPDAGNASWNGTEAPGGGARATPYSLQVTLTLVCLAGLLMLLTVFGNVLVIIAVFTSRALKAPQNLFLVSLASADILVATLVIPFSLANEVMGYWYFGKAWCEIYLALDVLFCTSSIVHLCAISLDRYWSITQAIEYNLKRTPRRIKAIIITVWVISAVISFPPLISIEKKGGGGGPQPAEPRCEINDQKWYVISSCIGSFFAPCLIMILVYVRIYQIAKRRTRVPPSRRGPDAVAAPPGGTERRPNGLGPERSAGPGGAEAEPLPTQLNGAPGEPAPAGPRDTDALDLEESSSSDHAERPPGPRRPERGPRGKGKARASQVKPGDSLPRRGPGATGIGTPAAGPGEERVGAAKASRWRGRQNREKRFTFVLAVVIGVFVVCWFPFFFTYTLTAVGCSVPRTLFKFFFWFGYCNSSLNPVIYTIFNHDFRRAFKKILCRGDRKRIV
Experiment: Displacement of [3H]MK912 from human adrenergic alpha2A receptor expressed in CHO cells at 10 uM after 30 mins by beta scintillation counting
Format: cell-based
How it was run: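 CHO-a2A membranes (25 lg protein) in 25 mM Na2PO4, pH 7.4, with 0.37 nM [3H]MK-912 and compound at 10 µM; 30 min at 25 °C, duplicates. Non-specific binding with 100 µM norepinephrine; filtration and scintillation counting.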

Activity [%] | Structure (SMILES)
18 | Cc1ccc(-c2ncc3[nH]c(=O)n(Cc4ccccc4)c3n2)cc1
14 | C=CCOc1cccc(-c2nc(O)c3c4ccccc4c(=O)n(CC)n23)c1

Molecular target: T1, Adenosine receptor A1
Experiment: Antagonist activity at human adenosine A1 receptor expressed in forskolin-stimulated CHO cells assessed as inhibition of […]-induced decrease in cAMP level pre-incubated for 15 mins by enzyme immunoassay
Format: functional, cell-based
How it was run: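 CHO-A1 cells, 20,000/well, grown in EMEM F-12 with 10% FCS; washed, pre-incubated 15 min at 37 °C with 20 µM rolipram plus test compound, then 0.1 µM NECA 15 min and 3 µM forskolin 3 min. Intracellular cAMP read by enzyme immunoassay at 450 nm; pKB from IC50 by Leff–Dougall equation.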

pKb | Structure (SMILES)
6.8 | C=CCOc1cccc(-c2nc(O)c3c4ccccc4c(=O)n(CC)n23)c1
